PMC12166256 (Clinical Pharmacology and Therapeutics, 2025)

Test: MAD study: safety and tolerability
Type: in vivo, human
Conditions: for Abdominal pain TEAE, events / Abdominal pain TEAE, participants / Alanine aminotransferase increased TEAE, events / Alanine aminotransferase increased TEAE, participants / Any event TEAE, events / Any event TEAE, participants / Constipation TEAE, events / Constipation TEAE, participants / Diarrhea TEAE, events / Diarrhea TEAE, participants / Dry skin TEAE, events / Dry skin TEAE, participants / Dysgeusia TEAE, events / Dysgeusia TEAE, participants / Gastrointestinal disorders TEAE, events / Gastrointestinal disorders TEAE, participants / General disorders and administration site conditions TEAE, events / General disorders and administration site conditions TEAE, participants / Headache TEAE, events / Headache TEAE, participants / Injury, poisoning, and procedural complications TEAE, events / Injury, poisoning, and procedural complications TEAE, participants / Investigations TEAE, events / Investigations TEAE, participants / Medical device site reaction TEAE, events / Medical device site reaction TEAE, participants / Musculoskeletal and connective tissue disorders TEAE, events / Musculoskeletal and connective tissue disorders TEAE, participants / Nasal dryness TEAE, events / Nasal dryness TEAE, participants / Neck pain TEAE, events / Neck pain TEAE, participants / Nervous system disorders TEAE, events / Nervous system disorders TEAE, participants / Oropharyngeal pain TEAE, events / Oropharyngeal pain TEAE, participants / Reproductive system and breast disorders TEAE, events / Reproductive system and breast disorders TEAE, participants / Respiratory, thoracic, and mediastinal disorders TEAE, events / Respiratory, thoracic, and mediastinal disorders TEAE, participants / Skin and subcutaneous tissue disorders TEAE, events / Skin and subcutaneous tissue disorders TEAE, participants / Sneezing TEAE, events / Sneezing TEAE, participants / Testicular mass TEAE, events / Testicular mass TEAE, participants / Wound TEAE, events / Wound TEAE, participants: N = 8
Summary of the method: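 Healthy males aged 18–55 with BMI 18–30 kg/m² were followed through dosing and a 6–8-day follow-up. Checks: physical examination, clinical laboratory tests, vital signs and 12-lead ECG, with adverse events coded in MedDRA. Events of special interest: ALT ≥2×ULN, QTcF ≥500 ms, Grade ≥2 photosensitivity, symptomatic overdose. Treatment-emergent events were summarised descriptively by organ class, preferred term and dose level for all exposed participants.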

## CN1C(=O)c2cccc(OC(F)F)c2[C@H]2C[C@@H]1c1nc3ccc(-c4cnc(C5(N)CCC5)nc4)cc3n12 [Balinatunfib]
MAD
  Grade ≥ 3 TEAE, treatment-emergent SAEs, TEAEs leading to discontinuation: No participants
MAD 100 mg BID
  Abdominal pain TEAE, events: 0
  Abdominal pain TEAE, participants: 0 n (%)
  Alanine aminotransferase increased TEAE, events: 0
  Alanine aminotransferase increased TEAE, participants: 0 n (%)
  Any event TEAE, events: 3
  Any event TEAE, participants: 2 (25.0) n (%)
  Constipation TEAE, events: 0
  Constipation TEAE, participants: 0 n (%)
  Diarrhea TEAE, events: 0
  Diarrhea TEAE, participants: 0 n (%)
  Dry skin TEAE, events: 0
  Dry skin TEAE, participants: 0 n (%)
  Dysgeusia TEAE, events: 0
  Dysgeusia TEAE, participants: 0 n (%)
  Gastrointestinal disorders TEAE, events: 0
  Gastrointestinal disorders TEAE, participants: 0 n (%)
  General disorders and administration site conditions TEAE, events: 0
  General disorders and administration site conditions TEAE, participants: 0 n (%)
  Headache TEAE, events: 0
  Headache TEAE, participants: 0 n (%)
  Injury, poisoning, and procedural complications TEAE, events: 0
  Injury, poisoning, and procedural complications TEAE, participants: 0 n (%)
  Investigations TEAE, events: 0
  Investigations TEAE, participants: 0 n (%)
  Medical device site reaction TEAE, events: 0
  Medical device site reaction TEAE, participants: 0 n (%)
  Musculoskeletal and connective tissue disorders TEAE, events: 0
  Musculoskeletal and connective tissue disorders TEAE, participants: 0 n (%)
  Nasal dryness TEAE, events: 0
  Nasal dryness TEAE, participants: 0 n (%)
  Neck pain TEAE, events: 0
  Neck pain TEAE, participants: 0 n (%)
  Nervous system disorders TEAE, events: 0
  Nervous system disorders TEAE, participants: 0 n (%)
  Oropharyngeal pain TEAE, events: 1
  Oropharyngeal pain TEAE, participants: 1 (12.5) n (%)
  Reproductive system and breast disorders TEAE, events: 1
  Reproductive system and breast disorders TEAE, participants: 1 (12.5) n (%)
  Respiratory, thoracic, and mediastinal disorders TEAE, events: 2
  Respiratory, thoracic, and mediastinal disorders TEAE, participants: 2 (25.0) n (%)
  Skin and subcutaneous tissue disorders TEAE, events: 0
  Skin and subcutaneous tissue disorders TEAE, participants: 0 n (%)
  Sneezing TEAE, events: 1
  Sneezing TEAE, participants: 1 (12.5) n (%)
  Testicular mass TEAE, events: 1
  Testicular mass TEAE, participants: 1 (12.5) n (%)
  Wound TEAE, events: 0
  Wound TEAE, participants: 0 n (%)
MAD 100 mg QD
  Abdominal pain TEAE, events: 1
  Abdominal pain TEAE, participants: 1 (12.5) n (%)
  Alanine aminotransferase increased TEAE, events: 3
  Alanine aminotransferase increased TEAE, participants: 3 (37.5) n (%)
  Any event TEAE, events: 9
  Any event TEAE, participants: 4 (50.0) n (%)
  Constipation TEAE, events: 0
  Constipation TEAE, participants: 0 n (%)
  Diarrhea TEAE, events: 2
  Diarrhea TEAE, participants: 2 (25.0) n (%)
  Dry skin TEAE, events: 0
  Dry skin TEAE, participants: 0 n (%)
  Dysgeusia TEAE, events: 0
  Dysgeusia TEAE, participants: 0 n (%)
  Gastrointestinal disorders TEAE, events: 3
  Gastrointestinal disorders TEAE, participants: 2 (25.0) n (%)
  General disorders and administration site conditions TEAE, events: 0
  General disorders and administration site conditions TEAE, participants: 0 n (%)
  Headache TEAE, events: 1
  Headache TEAE, participants: 1 (12.5) n (%)
  Injury, poisoning, and procedural complications TEAE, events: 1
  Injury, poisoning, and procedural complications TEAE, participants: 1 (12.5) n (%)
  Investigations TEAE, events: 3
  Investigations TEAE, participants: 3 (37.5) n (%)
  Medical device site reaction TEAE, events: 0
  Medical device site reaction TEAE, participants: 0 n (%)
  Musculoskeletal and connective tissue disorders TEAE, events: 1
  Musculoskeletal and connective tissue disorders TEAE, participants: 1 (12.5) n (%)
  Nasal dryness TEAE, events: 0
  Nasal dryness TEAE, participants: 0 n (%)
  Neck pain TEAE, events: 1
  Neck pain TEAE, participants: 1 (12.5) n (%)
  Nervous system disorders TEAE, events: 1
  Nervous system disorders TEAE, participants: 1 (12.5) n (%)
  Oropharyngeal pain TEAE, events: 0
  Oropharyngeal pain TEAE, participants: 0 n (%)
  Reproductive system and breast disorders TEAE, events: 0
  Reproductive system and breast disorders TEAE, participants: 0 n (%)
  Respiratory, thoracic, and mediastinal disorders TEAE, events: 0
  Respiratory, thoracic, and mediastinal disorders TEAE, participants: 0 n (%)
  Skin and subcutaneous tissue disorders TEAE, events: 0
  Skin and subcutaneous tissue disorders TEAE, participants: 0 n (%)
  Sneezing TEAE, events: 0
  Sneezing TEAE, participants: 0 n (%)
  Testicular mass TEAE, events: 0
  Testicular mass TEAE, participants: 0 n (%)
  Wound TEAE, events: 1
  Wound TEAE, participants: 1 (12.5) n (%)
MAD 200 mg BID
  Abdominal pain TEAE, events: 0
  Abdominal pain TEAE, participants: 0 n (%)
